For assay [1], the target named is T1, P2Y purinoceptor 6 (Rattus norvegicus, UniProt Q63371). Description: (§1) Agonist activity at rat P2Y purinoceptor 6 expressed in human 1321N1 cells assessed as increase in intracellular calcium concentration by spectrofluorimetry. The procedure, abridged: (§2)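 1321N1 astrocytoma cells lacking endogenous P2Y receptors, stably transfected with turkey P2Y1, human P2Y2, human P2Y4 or rat P2Y6, grown in DMEM with 5% FBS, penicillin/streptomycin and 500 µg/mL G-418. Fura-2-loaded cell suspensions were exposed at 37 °C in 10 mM Hepes-buffered saline, pH 7.4, with 1 mM CaCl2 and 1 mM MgCl2. Peak [Ca2+]i rise by dual-excitation spectrofluorometry across concentrations; EC50 from curve fits; three experiments on separate days per subtype.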
T1 sequence (Q63371 whole entry): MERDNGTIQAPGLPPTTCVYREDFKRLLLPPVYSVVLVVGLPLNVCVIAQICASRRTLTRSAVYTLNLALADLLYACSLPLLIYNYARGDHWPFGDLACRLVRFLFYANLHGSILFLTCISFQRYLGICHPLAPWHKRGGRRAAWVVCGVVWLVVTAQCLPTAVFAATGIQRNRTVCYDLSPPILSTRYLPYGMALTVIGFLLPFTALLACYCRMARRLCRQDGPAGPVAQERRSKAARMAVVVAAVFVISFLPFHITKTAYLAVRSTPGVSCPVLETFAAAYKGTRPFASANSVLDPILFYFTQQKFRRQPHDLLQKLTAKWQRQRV

Assay [2] addresses T1, P2Y purinoceptor 6. Described as §1. The gist of the method:
as §2
This is another data set of the same source.

Assay [3] concerns the target T2, P2Y purinoceptor 4 (Homo sapiens, UniProt P51582). Description: (§3) Agonist activity at human P2Y purinoceptor 4 expressed in human 1321N1 cells assessed as increase in intracellular calcium concentration by spectrofluorimetry. The gist of the method:
(§4)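 1321N1 astrocytoma cells (no endogenous P2Y receptors) stably expressing hP2Y4, grown in DMEM with 5% FBS, penicillin/streptomycin and 500 μg/mL G-418. Fura-2-loaded cell suspensions; compounds applied at various concentrations, 37 °C, 10 mM Hepes-buffered saline pH 7.4 with 1 mM CaCl2/MgCl2. Peak [Ca2+]i rise by dual-excitation fluorometry gives EC50; UTP reference agonist; three experiments on separate days.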

In assay [4] the target is T2, P2Y purinoceptor 4. Described as §3. The gist of the method: as §4
The source holds these as a separate data set.

The target in assay [5] is T3, P2Y purinoceptor 1 (Meleagris gallopavo, UniProt P49652). The assay is described as follows: (§5) Agonist activity at turkey P2Y purinoceptor 1 expressed in human 1321N1 cells assessed as increase in intracellular calcium concentration by spectrofluorimetry. The procedure, abridged:
as §2

For assay [6], the target named is T3, P2Y purinoceptor 1. Described as §5. This is another data set of the same source.
The target in assay [7] is T4, P2Y purinoceptor 2 (Homo sapiens, UniProt P41231). The assay is described as follows: (§6) Agonist activity at human P2Y purinoceptor 2 expressed in human 1321N1 cells assessed as increase in intracellular calcium concentration by spectrofluorimetry. The gist of the method:
as §2

The target in assay [8] is T4, P2Y purinoceptor 2. Described as §6. The source holds these as a separate data set.

Each structure is given as a SMILES string. pEC50: −log10 of the molar value.

T3 sequence (P49652 whole entry): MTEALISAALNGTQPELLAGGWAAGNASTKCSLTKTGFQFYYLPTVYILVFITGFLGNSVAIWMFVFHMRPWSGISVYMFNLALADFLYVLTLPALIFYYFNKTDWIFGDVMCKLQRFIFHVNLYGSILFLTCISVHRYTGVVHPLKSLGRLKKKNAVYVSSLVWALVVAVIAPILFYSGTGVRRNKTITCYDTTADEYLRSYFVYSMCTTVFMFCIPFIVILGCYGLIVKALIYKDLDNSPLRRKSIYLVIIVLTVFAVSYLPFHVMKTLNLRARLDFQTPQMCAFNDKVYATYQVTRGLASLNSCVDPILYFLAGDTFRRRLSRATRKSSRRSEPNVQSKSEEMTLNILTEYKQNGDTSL
T4 sequence (P41231 whole entry): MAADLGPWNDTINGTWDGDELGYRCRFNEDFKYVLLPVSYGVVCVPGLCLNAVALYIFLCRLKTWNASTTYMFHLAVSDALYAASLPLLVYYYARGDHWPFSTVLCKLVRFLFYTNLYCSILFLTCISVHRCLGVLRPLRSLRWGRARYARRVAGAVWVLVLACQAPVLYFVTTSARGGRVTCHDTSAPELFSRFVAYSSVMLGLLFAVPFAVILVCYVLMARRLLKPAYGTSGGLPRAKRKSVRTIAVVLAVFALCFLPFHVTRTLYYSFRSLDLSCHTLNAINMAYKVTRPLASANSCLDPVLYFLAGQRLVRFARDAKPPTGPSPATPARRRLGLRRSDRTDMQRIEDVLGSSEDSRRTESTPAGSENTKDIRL
T2 sequence (P51582 whole entry): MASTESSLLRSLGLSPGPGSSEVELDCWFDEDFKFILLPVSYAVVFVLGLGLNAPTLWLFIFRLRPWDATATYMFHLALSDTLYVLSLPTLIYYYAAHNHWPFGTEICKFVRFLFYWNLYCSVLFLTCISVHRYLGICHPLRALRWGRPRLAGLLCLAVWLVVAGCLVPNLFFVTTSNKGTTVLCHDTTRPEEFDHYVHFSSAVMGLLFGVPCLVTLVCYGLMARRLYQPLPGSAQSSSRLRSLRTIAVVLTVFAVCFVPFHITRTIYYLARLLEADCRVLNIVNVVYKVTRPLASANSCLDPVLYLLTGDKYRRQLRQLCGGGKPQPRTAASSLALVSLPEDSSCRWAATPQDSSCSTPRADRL

With `BP(=O)(OC[C@H]1O[C@@H](n2ccc(=O)[nH]c2=O)[C@H](O)[C@@H]1O)OP(=O)(O)OP(=O)(O)OC[C@H]1O[C@@H](n2ccc(=O)[nH]c2=O)[C@H](O)[C@@H]1O` (some centres undefined), the pEC50 at P2Y purinoceptor 6 [1] and at P2Y purinoceptor 6 [2] was 6.14 throughout.

On to `BP(=O)(OC[C@H]1O[C@@H](n2ccc(=O)[nH]c2=O)[C@H](O)[C@@H]1O)OP(=O)(O)OP(=O)(O)OP(=O)(O)OC[C@H]1O[C@@H](n2ccc(=O)[nH]c2=O)[C@H](O)[C@@H]1O` (some centres undefined), for which the pEC50 is 5.03 on P2Y purinoceptor 4 [3], 4.44 at P2Y purinoceptor 6 [1], 5.03 at P2Y purinoceptor 4 [4] and 4.44 on P2Y purinoceptor 6 [2].

For `BP(=O)(OP(=O)(O)OC[C@H]1O[C@@H](n2cnc3c(N)ncnc32)[C@H](O)[C@@H]1O)OP(=O)(O)OP(=O)(O)OC[C@H]1O[C@@H](n2cnc3c(N)ncnc32)[C@H](O)[C@@H]1O` (some centres undefined), the pEC50 on P2Y purinoceptor 1 [5] and at P2Y purinoceptor 1 [6] was 5.52 throughout.

Take `BP(=O)(OP(=O)(O)OC[C@H]1O[C@@H](n2cnc3c(N)ncnc32)[C@H](O)[C@@H]1O)OP(=O)(O)OP(=O)(O)OC[C@H]1O[C@@H](n2ccc(=O)[nH]c2=O)[C@H](O)[C@@H]1O` (some centres undefined): the pEC50 on P2Y purinoceptor 2 [7] was 4.19; on P2Y purinoceptor 6 [1] it was 5.89; at P2Y purinoceptor 6 [2], 5.89; at P2Y purinoceptor 1 [6], 5.16.

Take `BP(=O)(OP(=O)(O)OC[C@H]1O[C@@H](n2ccc(=O)[nH]c2=O)[C@H](O)[C@@H]1O)OP(=O)(O)OP(=O)(O)OC[C@H]1O[C@@H](n2cnc3c(N)ncnc32)[C@H](O)[C@@H]1O` (some centres undefined): the pEC50 at P2Y purinoceptor 1 [5] is 6.30; at P2Y purinoceptor 6 [1] it was 4.68; at P2Y purinoceptor 6 [2], 4.68; on P2Y purinoceptor 1 [6], 6.30.

Take `BP(=O)(OC[C@H]1O[C@@H](n2cnc3c(N)ncnc32)[C@H](O)[C@@H]1O)OP(=O)(O)OP(=O)(O)OC[C@H]1O[C@@H](n2cnc3c(N)ncnc32)[C@H](O)[C@@H]1O` (some centres undefined): the pEC50 on P2Y purinoceptor 1 [5] and at P2Y purinoceptor 1 [6] was 6.10 throughout.

`BP(=O)(OC[C@H]1O[C@@H](n2cnc3c(N)ncnc32)[C@H](O)[C@@H]1O)OP(=O)(O)OP(=O)(O)OP(=O)(O)OC[C@H]1O[C@@H](n2cnc3c(N)ncnc32)[C@H](O)[C@@H]1O` (some centres undefined): the pEC50 on P2Y purinoceptor 2 [7] is 4.59; at P2Y purinoceptor 1 [5], 5.83; at P2Y purinoceptor 2 [8] it was 4.59; on P2Y purinoceptor 1 [6], 5.83.

For the molecule `BP(=O)(OP(=O)(O)OC[C@H]1O[C@@H](n2ccc(=O)[nH]c2=O)[C@H](O)[C@@H]1O)OP(=O)(O)OP(=O)(O)OC[C@H]1O[C@@H](n2ccc(=O)[nH]c2=O)[C@H](O)[C@@H]1O` (some centres undefined), the pEC50 on P2Y purinoceptor 6 [1] and on P2Y purinoceptor 6 [2] was 5.71 in each case.

(Values after BindingDB's records for doi:10.1021/jm2013198 (Bar-Ilan University, 2012).)
